Only some compounds are listed: those with a hit (about 1.5% of all), similar ones and a draw of the others.
STAT3 blocker = reduces IL-6 driven STAT3 reporter signal; hit rate 0.89% among 190,000; inhibition, % at 5.5 µM; U3A cells, IL-6 STAT3-luciferase reporter, luminescence; host cell line lacks STAT1;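 active = inhibition above the mean inhibition across all screened compounds plus 3 SD, cut at about 44% in these data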;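 also: 0% = DMSO only wells and 100% = 100 µM nifuroxazide control wells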
H9c2 TAG inh = inhibitors of triacylglycerol accumulation; H9c2 cells, Nile Red lipid (TAG) fluorescence; cells loaded with 200 µM oleic acid; inhibition, % at 12.5 µM; hit rate 0.66% among 230,000;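 active = pattern-corrected inhibition of lipid staining of at least 50% with the nuclear-stain viability signal not falling by more than 50%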;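 also: 0% = DMSO wells and 100% = triacsin C control wells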
Platelet DG rel = platelet dense granule release activity; human platelet-rich plasma, SFLLRN dense granule ATP release, luminescence; inhibition, %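 (compounds screened at 7.5 µM in platelet-rich plasma)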; hit rate 0.22% among 300,000; AID 1663;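 active = mean replicate score, as percent of positive control, at or above 50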
Hep lipid drop = hepatic lipid droplet formation modulation | AML12 mouse hepatocytes, oleate lipid droplets, BODIPY imaging | inhibition, % at 6.5 µM | hit rate 0.4% among 240,000 | AID 1656;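 active = lipid droplet intensity inhibited by at least 50%, with more than 500 cells counted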
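Assay system: AML12 mouse liver cells | Compound dosing: One dose, 6.5 µM compound | Read-out basis: Droplet intensity reduction, % inhibition | Measured by: Fluorescence imaging, 20x objective, two fields per well | Schedule: Overnight treatment with compound plus oleate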
STAT1 blocker = inhibitors of IFN-gamma induced STAT1 signaling; inhibition, % at 5.5 µM; hit rate 0.35% among 200,000; NIH 3T3 STAT1-luciferase reporter, luminescence;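 active = inhibition above a set limit, the mean inhibition across all tested compounds plus 3 SD, cut at about 34% in these data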;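 also: 0% = IFN-gamma with DMSO and 100% = IFN-gamma with 300 µM nifuroxazide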
PPC-1+TRAIL kill = PPC-1 cancer cell killing with TRAIL present. PPC-1 cells + TRAIL, ATPLite viability luminescence. cell killing (% activity), % at 4 µM or 5 µM. hit rate 0.41% among 220,000;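 active = cell killing above 50% in the first pass at 4 µM, then a duplicate retest at 5 µM averaging 50% or more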;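 also: plate controls were cells with TRAIL plus DMSO for no effect and medium-only wells lacking cells for full effect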
TAG conf = triacylglycerol accumulation inhibition, confirmation. shares compounds with H9c2 TAG inh. H9c2 lipid accumulation, Nile Red fluorescence; cells loaded with 200 µM oleic acid. inhibition, % at 12.5 µM. AID 651629. hit rate 71% among 990;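 active = mean inhibition across replicates of 40% or more; inactive = mean inhibition below 40%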;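 also: plate controls were DMSO only wells for no effect and Triacsin C treated wells for full effect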
Numbers without * were called inactive.

Results for C(=N\Nc1nc(N2CCCCC2)nc(N2CCCCC2)n1)/c1c[nH]c2ccccc12 ?
STAT3 blocker: 20; Platelet DG rel: 0; Hep lipid drop: -4; STAT1 blocker: -8; PPC-1+TRAIL kill: 8

Results for CN(C)C(=S)Oc1ccccc1C1SCCS1 ?
H9c2 TAG inh: -7

Results for Cc1ccc(Oc2ccc(S(=O)(=O)N3CCOCC3)cc2C(N)=O)c(-n2nc3ccccc3n2)c1 ?
STAT3 blocker: -3; H9c2 TAG inh: 50*; Platelet DG rel: -1; STAT1 blocker: -2; PPC-1+TRAIL kill: -3; TAG conf: 46*

What do the screens show for `Cc1ccc(S(=O)(=O)N=N/C=C2\C=CC=CN2O)cc1`?
H9c2 TAG inh: 11

How did CCOCCOC(=O)c1[nH]c2c(c1C)C(=O)CC(c1cccs1)C2 (stereo unspecified) do in these assays?
STAT3 blocker: -29; H9c2 TAG inh: 53*; Platelet DG rel: 15; Hep lipid drop: inconclusive; STAT1 blocker: 20; PPC-1+TRAIL kill: -8; TAG conf: 50*

Results for C[C@@H]1CN([C@@H](C)CO)C(=O)c2cccc(NC(=O)C3CCCCC3)c2O[C@@H]1CN(C)Cc1ccc(Cl)c(Cl)c1 ?
H9c2 TAG inh: 55*; TAG conf: 70*

What do the screens show for `Cn1cc(CN2CCN(c3ncccn3)CC2)c(-c2cccc(Cl)c2)n1`?
STAT3 blocker: 1; H9c2 TAG inh: -17; Platelet DG rel: 1; Hep lipid drop: 9; STAT1 blocker: 7; PPC-1+TRAIL kill: 16

Results for O=C(OCc1cc(=O)n2ccsc2n1)C1(c2ccccc2)CC1 ?
H9c2 TAG inh: 11

Results for COc1ccc(Nc2nc(OC)nc(OC)n2)cc1 ?
H9c2 TAG inh: -10; Platelet DG rel: 2; Hep lipid drop: 8

Results for CCC(=O)Nc1nonc1-c1nc2ccccc2n1Cc1cccc2ccccc12 ?
STAT3 blocker: -10; H9c2 TAG inh: 50*; Platelet DG rel: -2; Hep lipid drop: -101; STAT1 blocker: 0; PPC-1+TRAIL kill: 5; TAG conf: 65*

How did CN(C)CCNC(=O)c1cccc2ccc(-c3ccc(-c4ccccc4)cc3)nc12 do in these assays?
H9c2 TAG inh: 60*; TAG conf: 66*

How did Cc1ccc(NC(=O)[C@@H]2O[C@H](CO)[C@@H](O)[C@H]2O)cc1C(F)(F)F do in these assays?
H9c2 TAG inh: -21

Results for COc1ccc(C(=O)N2CCC(C)(C(=O)O)C2)c(OC)c1 (stereo unspecified) ?
H9c2 TAG inh: -4

How did CCN(CC)S(=O)(=O)c1ccc(N2CCOCC2)c(NC(=O)c2ccc(F)cc2)c1 do in these assays?
STAT3 blocker: -14; Platelet DG rel: 0; Hep lipid drop: 2; STAT1 blocker: -1; PPC-1+TRAIL kill: 19

What do the screens show for `Cc1ccc(/C=N/NC(=O)c2c(C)nc3ccc(Br)cn23)cc1`?
H9c2 TAG inh: 56*; Platelet DG rel: 1; Hep lipid drop: -188; TAG conf: 58*

Results for Cn1nc(CC(=O)N2CCN(c3ccccc3)CC2)c2ccccc2c1=O ?
STAT3 blocker: 4; H9c2 TAG inh: 1; Platelet DG rel: -9; Hep lipid drop: 1; STAT1 blocker: 16; PPC-1+TRAIL kill: 15

How did CS(=O)(=O)c1ccc(C(=O)OCC(=O)N2CCOCC2)cc1[N+](=O)[O-] do in these assays?
H9c2 TAG inh: 62*; TAG conf: 59*

How did CC(=Nc1ccc(O)cc1)c1sc2ccccc2c1O do in these assays?
STAT3 blocker: 18; H9c2 TAG inh: -24; Hep lipid drop: 12; STAT1 blocker: -77; PPC-1+TRAIL kill: -14

Results for O=C1C(C=NCc2ccncc2)=C(O)c2ccccc21 ?
STAT3 blocker: -4; H9c2 TAG inh: 26; Platelet DG rel: 25; Hep lipid drop: -8; STAT1 blocker: -5; PPC-1+TRAIL kill: 3

Results for COc1ccc(C(NC(=O)C2CCN(Cc3ccc(Oc4ccccc4)cc3)CC2)c2ccccn2)cc1 (stereo unspecified) ?
H9c2 TAG inh: -5

Results for N=c1n(CCO)c2ccccc2n1CCOc1ccc(Cl)cc1Cl ?
STAT3 blocker: 8; H9c2 TAG inh: 91*; Platelet DG rel: -5; STAT1 blocker: 0; PPC-1+TRAIL kill: -5; TAG conf: 64*

Results for CC1(C)Oc2ccc3ccc(=O)oc3c2/C(=C/Nc2cccc(O)c2)C1=O ?
STAT3 blocker: 36; Platelet DG rel: 0; Hep lipid drop: -3; STAT1 blocker: 5; PPC-1+TRAIL kill: 16

What do the screens show for `CCOc1ccc(OCCCC(=O)N(CC)CC(=O)Nc2c(F)cccc2F)cc1`?
H9c2 TAG inh: 26

Results for c1ccc(-c2nc(SCc3nc4ccccc4[nH]3)c3oc4ccccc4c3n2)cc1 ?
H9c2 TAG inh: 74*; TAG conf: 88*

How did Cc1ccc(NC(=S)N(CCCN2CCCC2)Cc2cccn2Cc2ccc(Cl)cc2)cc1Cl do in these assays?
STAT3 blocker: -4; H9c2 TAG inh: 78*; Platelet DG rel: 4; Hep lipid drop: -11; STAT1 blocker: 4; PPC-1+TRAIL kill: 28; TAG conf: 93*

What do the screens show for `COC(=O)c1ccc(C(=O)OC)c(NC(=O)CN2CCN(c3ccc(OC)cc3)CC2)c1`?
STAT3 blocker: 9; H9c2 TAG inh: 56*; Platelet DG rel: -5; Hep lipid drop: -2; STAT1 blocker: 1; PPC-1+TRAIL kill: 0; TAG conf: 20

How did O=S1(=O)CCN(Cc2cccnc2)CC1 do in these assays?
H9c2 TAG inh: 13

Results for O=C(Nc1cccnc1)c1cccc(-c2cc3ccccc3oc2=O)c1 ?
STAT3 blocker: 15; H9c2 TAG inh: -13; Platelet DG rel: 4; Hep lipid drop: -31; STAT1 blocker: -11; PPC-1+TRAIL kill: 7

Results for CN(C)CC(O)c1ccc(C=Cc2ccc(Cl)cc2)cc1 (stereo unspecified) ?
H9c2 TAG inh: 73*; TAG conf: 44*

Results for O=C(COC(=O)c1cccs1)c1ccc2ccccc2c1 ?
STAT3 blocker: -1; H9c2 TAG inh: -11; Platelet DG rel: 5; Hep lipid drop: -6; STAT1 blocker: -25; PPC-1+TRAIL kill: 28

How did O=C(Nc1ccc(-c2csc(Nc3cccc(C(F)(F)F)c3)n2)cc1)c1ccccc1 do in these assays?
H9c2 TAG inh: 51*; Platelet DG rel: -5; Hep lipid drop: 11; PPC-1+TRAIL kill: 26; TAG conf: 63*

What do the screens show for `COc1ccc(NC(=S)N(CCCN2CCCC2)Cc2cccn2Cc2ccc(Cl)cc2)cc1Cl`?
STAT3 blocker: 14; H9c2 TAG inh: 71*; Platelet DG rel: -5; Hep lipid drop: 4; STAT1 blocker: 2; PPC-1+TRAIL kill: 13; TAG conf: 56*

How did COCCCn1c(C(=O)Nc2ccc3c(c2)OCO3)cc2c(=O)n3cccc(C)c3nc21 do in these assays?
H9c2 TAG inh: 69*; TAG conf: 28

Screens (PubChem)
